Screening results: PubChem BioAssay, several laboratories
CRFR2-BP ag: CRF-BP/CRF-R2 complex agonism; activation, % at 13.2 µM; 0.46% of 350,000 active; HEK293 CRF-R2/CRF-BP, calcium dye fluorescence (FLIPR); percent of saturating CRF peptide response; AID 588473;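 active = activation of at least 50%, plus an integration ratio under a set limit after plate pattern correction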;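 note: plate controls were neutral control wells without compound for no effect and CRF at EC100 for full effect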
zfTRPN1 agonist: activates the zebrafish TRPN1 channel | AID 1424 | activation, % at 3 µM | HEK293 zebrafish TRPN1-YFP, Fluo-8 calcium fluorescence; 100% = response to 87 µM carbachol | 0.18% of 220,000 active;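 active = activation above its plate's cutoff, the mean activation of test wells on that plate plus 3 SD, cut at about 19% in these data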;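 note: 0% = DMSO alone and 100% = 87 µM carbachol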
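Control set: carbachol 87 µM as high control, DMSO as low control; system: HEK293 stable line with zebrafish TRPN1-YFP; read-out: % activation versus carbachol response; detection: intracellular calcium fluorescence with Fluo-8; doses: single test compound dose, 3 µM nominal, 0.3% DMSO; schedule: dye 1 h 37 °C plus 30 min RT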
CRFBP-R2 block: antagonists of CRF-binding protein/CRF-R2 receptor complex. HEK293 CRF-R2/CRF-BP, CRF-induced calcium fluorescence. inhibition, % at 11.8 µM. 0.59% of 350,000 active;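 active = inhibition of the ligand-induced calcium signal above about 50% at the single tested concentration, limit read from the data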
TRPML3 ag: activates the human TRPML3 channel | Q8TDD5 | HEK293 TRPML3-YFP, Fluo-8 calcium fluorescence; 100% = the carbachol control signal | activation, % at 3 µM | 0.29% of 220,000 active | AID 1448;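 active = activation above its plate's cutoff, the mean activation of the plate's test wells plus 3 SD, cut at about 12% in these data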;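 note: 0% = DMSO only wells and 100% = carbachol wells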
Target sequence (Q8TDD5 whole entry, looked up): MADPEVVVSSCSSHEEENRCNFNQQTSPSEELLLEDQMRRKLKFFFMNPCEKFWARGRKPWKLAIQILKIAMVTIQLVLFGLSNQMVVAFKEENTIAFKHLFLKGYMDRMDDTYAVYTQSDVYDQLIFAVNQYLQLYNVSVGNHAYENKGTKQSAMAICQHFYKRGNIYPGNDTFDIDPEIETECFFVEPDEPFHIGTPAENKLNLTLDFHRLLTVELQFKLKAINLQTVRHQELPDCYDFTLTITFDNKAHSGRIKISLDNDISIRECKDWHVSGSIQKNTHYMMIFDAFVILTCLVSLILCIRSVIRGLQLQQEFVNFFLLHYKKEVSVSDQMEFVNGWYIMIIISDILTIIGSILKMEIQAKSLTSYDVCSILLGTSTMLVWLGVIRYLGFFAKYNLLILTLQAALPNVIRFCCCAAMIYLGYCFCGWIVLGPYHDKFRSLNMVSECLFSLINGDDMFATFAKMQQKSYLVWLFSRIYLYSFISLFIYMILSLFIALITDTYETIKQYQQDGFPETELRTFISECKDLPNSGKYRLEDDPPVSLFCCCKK
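Test system – HEK293 line with stable expression of human TRPML3-YFP channel · Control set – carbachol 87 µM final as high control (100%), DMSO as low control (0%) · Signal – Fluo-8 calcium dye fluorescence, ex 470-495, em 515-575 nm · Incubation – 1-h 37 °C dye load, 5-s basal, 120-s post-compound reads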
Numbers without * were called inactive; x = no result given. An excerpt weighted towards active compounds, which were near 1.2% of everything screened.

SMILES	CRFR2-BP ag	zfTRPN1 agonist	CRFBP-R2 block	TRPML3 ag
CC(=O)Nc1ccc(OCC[n+]2cccc(C(N)=O)c2)cc1	-0.1	1.6	60.9*	0.8
CCOc1cccc(C2C(C(=O)c3ccc(C)o3)=C(O)C(=O)N2c2nccs2)c1 (stereo not given)	159.1*	3.6	-33.6	3.5
O=C(NCc1cn2ccccc2n1)C1CCC(=O)N(Cc2ccccc2F)C1 (stereo not given)	-0.5	x	61.3*	x
Cc1ccc(Nc2c(O)nc[nH]c2=O)cc1	-1.1	x	73.5*	x
Cc1ccc(-c2ccc(/C=N/NC(N)=S)o2)cc1	0.1	-3.1	-15.4	-1.7
CC(=O)c1ccc2noc(-c3ccccc3)c2c1	2.7	1.6	21.6	0.5
O=C(COc1ccc(S(=O)(=O)NC2CCCCC2)cc1Cl)NCc1cccnc1	-3.8	0.1	80.1*	-0.3
CN(c1ccc(OCC(=O)OCC(=O)Nc2ccccc2)cc1)S(=O)(=O)c1cccs1	1.0	4.8	-0.7	3.5
CCNc1ccc2noc3c2c1C(=O)c1ccccc1-3	191.8*	1.7	-179.2	3.1
CCCc1cc(=O)[nH]c(SCC(=O)Nc2ccc3ccccc3c2)n1	-0.4	x	-1.9	x
CC(C)(C)N1CC2([N+](=O)[O-])CN(C(C)(C)C)CC([N+](=O)[O-])(C1)C2	166.7*	0.4	-122.5	1.1
COc1cccc(C2CC(C(F)(F)F)n3ncc(C(=O)NCC4CCCO4)c3N2)c1 (stereo not given)	-0.7	0.7	-9.4	-0.4
O=C(CCS(=O)(=O)c1cccs1)NC1CCCCCC1	-0.7	0.0	-10.0	0.2
O=C(CCN1CCN(c2ccc(F)cc2)CC1)Nc1ccccc1F	0.5	-0.6	-5.4	-1.0
O=S(=O)(c1ccc(S(=O)(=O)N2CCC3(CC2)OCCO3)cc1)N1CCCC1	1.4	0.7	3.9	1.4
COc1ccc(C2C(C(=O)c3cccs3)=C(O)C(=O)N2c2nncs2)cc1 (stereo not given)	265.5*	1.0	-303.1	1.1
COc1cccc(NC(=O)[C@H](C)NC(=O)N2CCn3c2nc2ccccc23)c1	0.6	x	-0.9	x
CC1(C)CC2C1CCC1(O)CC2(C)CCC1N(O)c1ccc(C(=O)NCCO)cn1 (stereo not given)	-0.4	x	-3.1	x
COC(=O)Nc1nncs1	-1.8	-0.9	-0.3	0.4
N/C(=N\OCC(=O)Nc1ccccc1)c1nonc1N	-3.9	0.0	68.9*	0.1
CC(C)CN(C(=O)CC1CCCC1)c1c(N)n(Cc2ccccc2)c(=O)[nH]c1=O	-1.8	x	2.6	x
COc1ccc(Cc2nnc(NC(=O)c3cccs3)s2)cc1OC	0.6	-0.9	-2.1	0.5
CCOc1cccc(C2C(C(=O)c3ccc(C)o3)=C(O)C(=O)N2Cc2ccncc2)c1 (stereo not given)	0.1	0.1	-3.7	0.7
CC1=C(C)/C(=N\OS(=O)(=O)c2ccccc2)C=CC1=O	57.0*	1.7	-15.4	15.8*
N#Cc1c(C(F)(F)F)cc(-c2ccc(Cl)cc2)[nH]c1=O	-0.8	3.1	62.6*	0.5
SMILES	CRFR2-BP ag	zfTRPN1 agonist	CRFBP-R2 block	TRPML3 ag
CCOC(=O)c1cc2c(=O)c3cc(C)ccc3oc2nc1C	-1.0	x	66.9*	x
Cc1cccnc1NC(=S)Nc1ccc(F)cc1F	-0.9	0.0	-2.4	0.8
COc1cc(/C=C(/C#N)c2nc3ccccc3c(=O)[nH]2)ccc1O	67.8*	0.5	-41.8	1.3
Cc1ccc(S(=O)(=O)N2CCC(=O)N(C(COCc3ccc(C(F)(F)F)cc3)Cc3ccccc3)CC2)cc1 (stereo not given)	62.1*	1.1	-20.2	0.4
O=c1cc(-c2ccccc2)nc(/C=C/c2ccccc2)[nH]1	1.3	0.3	-8.8	0.5
Cc1ccc(-c2csc(N=C(N)N)n2)c(C)c1	-2.2	-1.3	-15.2	1.2
Cc1cc(S(=O)(=O)NCc2ccccc2)ccc1OCC(=O)NCC1CCCO1 (stereo not given)	241.3*	0.2	-359.6	0.3
O=S(=O)(NC(=S)NC1CCCCC1)c1ccc(Br)cc1	-0.3	1.1	56.3*	0.3
CC1CN(C(=O)c2ccc(NS(=O)(=O)c3ccc(C(C)(C)C)cc3)cc2)CC(C)O1 (stereo not given)	56.8*	x	-58.1	x
CC(Oc1ccc(Cl)cc1)c1ccnn1S(=O)(=O)c1ccc(Cl)cc1 (stereo not given)	1.0	-0.8	28.4	0.1
CCCCN(C(=O)CSc1ncn[nH]1)c1c(N)n(Cc2ccccc2)c(=O)[nH]c1=O	-0.6	x	70.1*	x
CCN1CCN(c2ccc(NC(=O)c3ccc(C#N)cc3F)cc2Cl)CC1	-0.9	1.7	1.0	0.9
COc1ccc(NS(=O)(=O)c2cc(NC(=O)c3ccccn3)ccc2OC)cc1Br	0.0	x	4.0	x
CC(=O)C1=C(O)C(=O)N(Cc2ccccc2)C1c1ccccc1F (stereo not given)	3.1	0.4	-4.1	0.2
Cc1ccccc1-c1nnn(Cc2ccc(-c3nn[nH]n3)cc2)n1	1.3	0.1	6.0	1.1
CCOc1ccc(Br)cc1C1=CC(=O)C[C@H](c2ccc(OC)cc2)C1	163.3*	x	-77.4	x
COc1cc2c(cc1NC(=O)COC(=O)CNC(=O)c1ccccc1)oc1ccccc12	0.6	0.1	76.1*	-0.1
CCN(C1CCCCC1)S(=O)(=O)c1ccc(-n2cnnn2)c(C)c1	0.2	x	27.3	x
Nc1cc(C(=O)OCC(=O)NCCC2=CCCCC2)ccc1Cl	-6.6	x	10.0	x
CCC1CCCCN1CC(=O)c1c(C)[nH]c2ccccc12 (stereo not given)	106.6*	0.7	47.7	0.3
COc1ccc(OC)c(C2=C/C(=C/c3ccccn3)C(=O)O2)c1	76.5*	2.0	-58.8	1.5
CCN1CC=C2C(C#N)=C(N)C(C#N)(C#N)C(CCc3ccccc3)C2C1 (stereo not given)	56.5*	9.8	-22.9	6.2
O=C(O)C1C(c2ccccc2)C(C(=O)OCc2ccco2)C1c1ccccc1 (stereo not given)	2.0	0.3	-11.0	1.2
CCCN1CCC(=NNc2ccc(S(=O)(=O)N3CCOCC3)cc2[N+](=O)[O-])CC1	-0.5	0.2	7.4	0.3
